Experimental data taken from ChEMBL document CHEMBL4334465, “SAR Studies on Aromatic Acylhydrazone-Based Inhibitors of Fungal Sphingolipid Synthesis as Next-Generation Antifungal Agents” (J Med Chem, 2019).
≈ marks a conversion by molar mass, not a printed value.

Assays:
Cryptococcus neoformans [1] = experiment: Antifungal activity against Cryptococcus neoformans H99 measured after 24 to 72 hrs; format: functional; settings: var grubii H99
Outline: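 Modified CLSI broth microdilution with inoculum per M27A3. Compounds were serially diluted 32 to 0.03 μg/mL. Media: C. neoformans in HEPES-buffered YNB without amino acids (pH 7.0, 2% glucose); Candida strains in YNB without ammonium sulfate or amino acids plus 1% asparagine (pH 7.0, 2% glucose); A. fumigatus in RPMI (pH 7.0, 2% glucose).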

A549 = experiment: Cytotoxicity against human A549 cells after 24 to 48 hrs by MTT assay; format: functional; settings: read-out: LD50 (the source's name)
Outline: (§1)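 A549 and HepG2 kept in DMEM with 10% FBS and 1% pen-strep. At passage 7, seeded at 10⁵ cells/well and allowed to adhere 14 h. Compound added at 0.03–128 μg/mL, untreated wells as controls. Incubation 37°C, 5% CO₂ for 24 or 48 h. MTT (5 mg/mL in PBS) added for 4 h, formazan dissolved in DMSO, OD570.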

Cryptococcus neoformans [2] = experiment: Fungicidal activity against Cryptococcus neoformans H99 measured after 48 hrs by time-kill assay; format: functional, var grubii H99
Outline: (§2)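 Overnight C. neoformans washed in PBS and resuspended in HEPES-buffered YNB, pH 7.4. 2 × 10⁴ cells exposed to a range of drug concentrations in 10 mL with 0.5% DMSO final, at 37°C, 5% CO₂, shaking at 200 rpm. Aliquots sampled over 96 h, diluted and plated on YPD; CFU counted after 48 h at 30°C.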

[3] = Selectivity index, ratio of LD50 for human HepG2 cells to MIC80 for Cryptococcus neoformans H99; format: toxicity; settings: read-out: Selectivity Index
Outline: (§3)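 SI = LD₅₀/MIC₈₀. Cytotoxicity: A549 or HepG2 cells (DMEM, 10% FBS, passage 7, 10⁵ cells/well) adhered 14 h, then exposed to 0.03–128 μg/mL for 24 or 48 h at 37°C, 5% CO₂; MTT 4 h, formazan dissolved in DMSO, read at 570 nm. MIC₈₀ against C. neoformans from broth microdilution in HEPES-buffered YNB, pH 7.0.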

HepG2 = experiment: Cytotoxicity against human HepG2 cells after 24 to 48 hrs by MTT assay; format: functional; settings: read-out: LD50 (the source's name); outline: as §1
[4] = Selectivity index, ratio of LD50 for human A549 cells to MIC80 for Cryptococcus neoformans H99; format: toxicity; settings: read-out: Selectivity Index; outline: as §3
Cryptococcus neoformans [5] = experiment: Fungicidal activity against Cryptococcus neoformans H99 measured after 24 hrs by time-kill assay; format: functional, var grubii H99; outline: as §2

| SMILES | MIC80 (Cryptococcus neoformans [1]) | CC50 (A549) | MFC100 (Cryptococcus neoformans [2]) | selectivity ratio [3] | CC50 (HepG2) | selectivity ratio [4] | MFC100 (Cryptococcus neoformans [5]) |
| --- | --- | --- | --- | --- | --- | --- | --- |
| Cc1ccccc1C(=O)N/N=C/c1cc(C#N)ccc1O | 4 µg/mL (≈ 14.3 µM) | – | – | – | – | – | – |
| Cc1ccccc1C(=O)N/N=C/c1cc(C(F)(F)F)ccc1O | 8 µg/mL (≈ 24.8 µM) | – | – | – | – | – | – |
| O=C(N/N=C/c1cc(Br)ccc1O)c1cccc(C(=O)N/N=C/c2cc(Br)ccc2O)c1 | > 16 µg/mL | – | – | – | – | – | – |
| O=C(N/N=C/c1ccc(Br)cc1O)c1cc(Br)cc(Br)c1 | 1 µg/mL (≈ 2.1 µM) | 4 µg/mL (≈ 8.39 µM) | 1 µg/mL (≈ 2.1 µM) | 16 | 16 µg/mL (≈ 33.5 µM) | 4 | – |
| O=C(N/N=C/c1cc(Br)ccc1O)c1ccc(C(F)(F)F)cc1F | 0.5 µg/mL (≈ 1.23 µM) | 16 µg/mL (≈ 39.5 µM) | 1 µg/mL (≈ 2.47 µM) | 32 | 16 µg/mL (≈ 39.5 µM) | 32 | – |
| O=C(N/N=C/c1ccc(Br)cc1O)c1ccc(OC(F)F)cc1 | 0.12 µg/mL (≈ 0.312 µM) | 32 µg/mL (≈ 83.1 µM) | – | 267 | 32 µg/mL (≈ 83.1 µM) | 267 | 1 µg/mL (≈ 2.6 µM) |
| O=C(N/N=C/c1cccc(Br)c1O)c1cccc(C(F)(F)F)c1 | 1 µg/mL (≈ 2.58 µM) | 16 µg/mL (≈ 41.3 µM) | 2 µg/mL (≈ 5.17 µM) | 16 | 16 µg/mL (≈ 41.3 µM) | 16 | – |
| O=C(N/N=C/c1cc(Br)ccc1O)c1cccc(OC(F)F)c1 | 0.12 µg/mL (≈ 0.312 µM) | 8 µg/mL (≈ 20.8 µM) | – | 533 | 64 µg/mL (≈ 166 µM) | 66.6 | 1 µg/mL (≈ 2.6 µM) |
| O=C(N/N=C/c1cc(Cl)cc(Cl)c1O)c1cc(Br)ccc1Br | 0.5 µg/mL (≈ 1.07 µM) | 32 µg/mL (≈ 68.5 µM) | – | 64 | 32 µg/mL (≈ 68.5 µM) | 64 | 0.25 µg/mL (≈ 0.535 µM) |
| O=C(N/N=C/c1c(O)ccc2ccccc12)c1cc(Br)cc(Br)c1 | 0.25 µg/mL (≈ 0.558 µM) | 2 µg/mL (≈ 4.46 µM) | – | 16 | 4 µg/mL (≈ 8.93 µM) | 8 | 0.5 µg/mL (≈ 1.12 µM) |
| O=C(c1ccc(Br)cc1)n1ccc(-c2cc(Br)cc(Br)c2O)n1 | > 16 µg/mL | – | – | – | – | – | – |
| O=C(N/N=C/c1ccc(Br)cc1O)c1cccc(C(F)(F)F)c1 | 0.5 µg/mL (≈ 1.29 µM) | 64 µg/mL (≈ 165 µM) | 2 µg/mL (≈ 5.17 µM) | 32 | 16 µg/mL (≈ 41.3 µM) | 128 | – |
| CN(C)c1ccc(C(=O)N/N=C/c2c(O)ccc3ccccc23)cc1 | 0.5 µg/mL (≈ 1.5 µM) | 32 µg/mL (≈ 96 µM) | – | – | 16 µg/mL (≈ 48 µM) | 64 | 2 µg/mL (≈ 6 µM) |
| O=C(N/N=C/c1cc(Br)cc(Br)c1O)c1cc(Br)cc(Br)c1 | > 16 µg/mL | – | – | – | – | – | – |
| Cc1ccc(O)c(/C=N/NC(=O)c2cccc(Br)c2Br)c1 | > 16 µg/mL | – | – | – | – | – | – |
| O=C(N/N=C/c1cc(F)ccc1O)c1cc(Br)ccc1Br | > 16 µg/mL | – | – | – | – | – | – |
| C/C(=N\NC(=O)c1cc(Br)ccc1Br)c1cc(Br)cc(Br)c1O | > 16 µg/mL | – | – | – | – | – | – |
| C/C(=N\NC(=O)c1cc(Br)ccc1Br)c1cc(Br)ccc1O | > 16 µg/mL | – | – | – | – | – | – |
| O=C(N/N=C/c1cc(Cl)ccc1O)c1ccc(Br)c(Br)c1 | 0.06 µg/mL (≈ 0.139 µM) | 16 µg/mL (≈ 37 µM) | 1 µg/mL (≈ 2.31 µM) | 533 | 32 µg/mL (≈ 74 µM) | 267 | – |
| N#Cc1ccc(O)c(/C=N/NC(=O)c2ccc(Br)cc2Br)c1 | 8 µg/mL (≈ 18.9 µM) | – | – | – | – | – | – |
| O=C(N/N=C/c1ccc(Br)cc1O)c1cccc(Br)c1Br | > 16 µg/mL | – | – | – | – | – | – |
| O=C(N/N=C/c1cc(Br)cc(Br)c1O)c1cccc(C(F)(F)F)c1 | 2 µg/mL (≈ 4.29 µM) | – | – | – | – | – | – |
| CN(/N=C/c1cc(Br)cc(Br)c1O)C(=O)c1ccc(Br)cc1 | > 16 µg/mL | – | – | – | – | – | – |
| Cc1ccc(O)c(/C=N/NC(=O)c2cc(Br)ccc2Br)c1 | 1 µg/mL (≈ 2.43 µM) | 32 µg/mL (≈ 77.7 µM) | 0.5 µg/mL (≈ 1.21 µM) | 32 | 32 µg/mL (≈ 77.7 µM) | 32 | – |
| O=C(N/N=C/c1ccc(Br)cc1O)c1cccc(Br)c1 | 0.5 µg/mL (≈ 1.26 µM) | 64 µg/mL (≈ 161 µM) | 0.25 µg/mL (≈ 0.628 µM) | 16 | 8 µg/mL (≈ 20.1 µM) | 128 | – |
| O=C(N/N=C/c1c(O)ccc2ccccc12)c1cccc(Br)c1Br | > 16 µg/mL | – | – | – | – | – | – |
